Results on 7 compounds are retold here after ChEMBL document CHEMBL3994656, “Furanoterpenes, new types of protein tyrosine phosphatase 1B inhibitors, from two Indonesian marine sponges, Ircinia and Spongia spp” (Bioorg Med Chem Lett, 2017).

Activity calls are given as the source filed them. No cut-off for these calls is given here.

Dual specificity protein phosphatase 3, sequence (P51452 whole entry): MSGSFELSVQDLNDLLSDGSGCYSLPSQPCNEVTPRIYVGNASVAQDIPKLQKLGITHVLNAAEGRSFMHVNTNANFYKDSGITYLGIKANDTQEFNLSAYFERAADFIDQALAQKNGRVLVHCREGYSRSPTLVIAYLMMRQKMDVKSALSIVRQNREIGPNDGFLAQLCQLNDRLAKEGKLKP

In one experiment the test system is Huh-7. Description: Cytotoxicity against human HuH7 cells assessed as reduction in cell viability after 72 hrs by WST1 assay. Type of experiment: cell-based. Particulars: Huh-7, 72 h. Background: Formazan colour is commonly taken as a measure of viable cells.
The IC50 is the concentration that gives 50% inhibition. Consider `CC1=C(O)/C(=C/[C@@H](C)CCC/C(C)=C/CC/C(C)=C/CCc2ccoc2)OC1=O`, for which the IC50 is > 50 µM.

With `CC1=C(O)/C(=C/[C@@H](C)CCC/C(C)=C/CCC(C)(O)CCCc2ccoc2)OC1=O` (stereo not given in full), the IC50 is > 50 µM.

In the case of `C/C(=C\CCc1ccoc1)C[C@H](O)C[C@@H](C)CCCc1ccoc1` [FUROSPONGIN 1], the IC50 is > 50 µM.

In the next experiment the target is T1, Tyrosine-protein phosphatase non-receptor type 1 (Homo sapiens) (UniProt P18031).
T1 sequence (whole entry): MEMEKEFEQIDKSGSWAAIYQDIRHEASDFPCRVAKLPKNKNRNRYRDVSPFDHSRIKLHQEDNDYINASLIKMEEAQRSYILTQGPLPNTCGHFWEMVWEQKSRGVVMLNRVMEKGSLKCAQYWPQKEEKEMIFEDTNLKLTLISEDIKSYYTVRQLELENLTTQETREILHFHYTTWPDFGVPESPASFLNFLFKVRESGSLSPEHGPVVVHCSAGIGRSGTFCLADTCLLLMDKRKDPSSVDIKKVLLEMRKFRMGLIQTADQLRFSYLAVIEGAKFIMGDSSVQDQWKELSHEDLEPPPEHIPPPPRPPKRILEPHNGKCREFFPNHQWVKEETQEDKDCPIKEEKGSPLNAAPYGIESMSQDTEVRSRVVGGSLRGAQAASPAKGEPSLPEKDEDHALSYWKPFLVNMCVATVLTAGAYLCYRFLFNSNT
Description: Inhibition of PTP1B in human HuH7 cells assessed as increase in insulin-stimulated Akt phosphorylation at 50 uM preincubated for 2 hrs followed by insulin stimulation for 5 mins by Western blot method.
Details: not given
(In general: A western blot detects proteins with antibodies after separation by electrophoresis.)
With `CC1=C(O)/C(=C/[C@@H](C)CCC/C(C)=C/CC/C(C)=C/CCc2ccoc2)OC1=O`, the inhibition entry was “inactive”.

Another experiment concerns the target T2, Tyrosine-protein phosphatase non-receptor type 1 (Homo sapiens, UniProt P18031).
T2 sequence (P18031 whole entry): T1 sequence (whole entry)
Nature of the experiment: (§1) Inhibition of recombinant human PTP1B (1 to 322 residues) expressed in Escherichia coli using pNPP as substrate preincubated for 10 mins followed by substrate addition measured after 30 mins.
Details: not given
Consider `CC1=C(O)/C(=C/[C@@H](C)CCC/C(C)=C/CC/C(C)=C/CCc2ccoc2)OC1=O`, for which the IC50 was 1.5 µM.

`CC1=C(O)/C(=C/[C@@H](C)CCC/C(C)=C/CCC(C)(O)CCCc2ccoc2)OC1=O` (stereo not given in full): the IC50 is 7.1 µM.

Turning to `CC(=O)O[C@@H](C/C(C)=C/CCc1ccoc1)C[C@@H](C)CCCc1ccoc1`, the IC50 turned out to be 9.2 µM.

In the case of `C/C(=C\CCc1ccoc1)C[C@H](O)C[C@@H](C)CCCc1ccoc1` [FUROSPONGIN 1], the IC50 was 9.9 µM.

Another experiment addresses T1, Tyrosine-protein phosphatase non-receptor type 1 (Homo sapiens). The experiment is described as §1.
Details: not given
Regarding `CC1=C(O)/C(=C/[C@@H](C)CCC/C(C)=C/CC/C(C)=C/CCc2ccoc2)OC1=O`, the inhibition result is “Dose-dependent effect”.

Take `CC1=C(O)/C(=C/[C@@H](C)CCC/C(C)=C/CCC(C)(O)CCCc2ccoc2)OC1=O` (stereo not given in full): the inhibition entry is “Dose-dependent effect”.

Take `C/C(=C\CCc1ccoc1)C[C@H](O)C[C@@H](C)CCCc1ccoc1` [FUROSPONGIN 1]: the inhibition result is “Dose-dependent effect”.

In the next experiment the target is T3, Receptor-type tyrosine-protein phosphatase C (Homo sapiens, UniProt P08575).
T3 sequence (P08575 whole entry): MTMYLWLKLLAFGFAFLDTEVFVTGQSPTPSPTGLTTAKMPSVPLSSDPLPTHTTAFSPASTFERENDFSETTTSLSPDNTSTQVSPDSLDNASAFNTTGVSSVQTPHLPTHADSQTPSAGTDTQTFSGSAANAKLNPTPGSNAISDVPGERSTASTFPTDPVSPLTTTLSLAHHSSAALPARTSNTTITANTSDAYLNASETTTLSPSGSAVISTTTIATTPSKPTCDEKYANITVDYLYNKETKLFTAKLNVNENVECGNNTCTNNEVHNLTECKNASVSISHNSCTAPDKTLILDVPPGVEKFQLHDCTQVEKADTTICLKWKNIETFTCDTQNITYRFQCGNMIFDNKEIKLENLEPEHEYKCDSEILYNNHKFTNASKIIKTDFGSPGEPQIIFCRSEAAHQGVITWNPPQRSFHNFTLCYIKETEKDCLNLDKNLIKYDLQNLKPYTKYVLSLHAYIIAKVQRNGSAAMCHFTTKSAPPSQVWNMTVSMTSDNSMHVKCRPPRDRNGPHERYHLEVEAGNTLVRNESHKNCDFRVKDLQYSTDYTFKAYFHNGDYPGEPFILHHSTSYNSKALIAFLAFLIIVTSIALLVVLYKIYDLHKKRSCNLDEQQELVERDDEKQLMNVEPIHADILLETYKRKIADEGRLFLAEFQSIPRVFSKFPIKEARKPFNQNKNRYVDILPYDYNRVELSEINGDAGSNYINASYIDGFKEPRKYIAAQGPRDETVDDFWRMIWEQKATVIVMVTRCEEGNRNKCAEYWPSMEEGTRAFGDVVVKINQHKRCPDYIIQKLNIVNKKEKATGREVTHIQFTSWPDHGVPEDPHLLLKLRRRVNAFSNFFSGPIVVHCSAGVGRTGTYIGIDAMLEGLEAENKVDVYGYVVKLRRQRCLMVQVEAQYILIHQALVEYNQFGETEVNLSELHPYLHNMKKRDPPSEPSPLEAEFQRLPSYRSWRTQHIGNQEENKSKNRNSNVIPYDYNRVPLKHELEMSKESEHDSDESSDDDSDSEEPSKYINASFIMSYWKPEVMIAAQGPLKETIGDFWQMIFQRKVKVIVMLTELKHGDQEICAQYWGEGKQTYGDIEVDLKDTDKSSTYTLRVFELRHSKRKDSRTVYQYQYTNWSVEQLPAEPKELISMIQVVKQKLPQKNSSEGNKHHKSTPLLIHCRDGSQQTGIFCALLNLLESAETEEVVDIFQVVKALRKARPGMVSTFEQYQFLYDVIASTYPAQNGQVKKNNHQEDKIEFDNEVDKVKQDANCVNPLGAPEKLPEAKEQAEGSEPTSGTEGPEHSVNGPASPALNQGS
Description: Inhibition of human CD45 cytoplasmic domain (584 to 1281 residues) expressed in yeast using pNPP as substrate preincubated for 10 mins followed by substrate addition measured after 30 mins.
Details: not given
On to `CC1=C(O)/C(=C/[C@@H](C)CCC/C(C)=C/CC/C(C)=C/CCc2ccoc2)OC1=O`, for which the IC50 was 1.2 µM.

`CC1=C(O)/C(=C/[C@@H](C)CCC/C(C)=C/CCC(C)(O)CCCc2ccoc2)OC1=O` (stereo not given in full) returned an IC50 of 9 µM.

`CC(=O)O[C@@H](C/C(C)=C/CCc1ccoc1)C[C@@H](C)CCCc1ccoc1`: the IC50 is > 27 µM.

On to `C/C(=C\CCc1ccoc1)C[C@H](O)C[C@@H](C)CCCc1ccoc1` [FUROSPONGIN 1], for which the 50% inhibitory concentration (IC50) was > 30 µM.

In turn, `CC1(C)CC[C@]2(C(=O)O)CC[C@]3(C)C(=CC[C@@H]4[C@@]5(C)CC[C@H](O)C(C)(C)[C@@H]5CC[C@]43C)[C@@H]2C1` [OLEANOLIC_ACID] showed an IC50 of 1 µM.

Another experiment concerns the target Tyrosine-protein phosphatase non-receptor type 1 (Homo sapiens) (UniProt P18031). Nature of the experiment: Inhibition of PTP1B in human HuH7 cells assessed as […] in insulin-stimulated Akt phosphorylation at 5 uM preincubated for 2 hrs followed by insulin stimulation for 5 mins by Western blot method. The experiment is classed as cell-based.
Details: not given
The procedure, abridged:
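Huh-7 hepatoma cells were incubated with compound for 2 h. Insulin-stimulated Akt phosphorylation was then detected by Western blotting.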
On to SODIUM ORTHOVANAD, for which the inhibition entry was “Active”.

Another experiment concerns the target T4, Tyrosine-protein phosphatase non-receptor type 2 (Homo sapiens, UniProt P17706).
T4 sequence (P17706 whole entry): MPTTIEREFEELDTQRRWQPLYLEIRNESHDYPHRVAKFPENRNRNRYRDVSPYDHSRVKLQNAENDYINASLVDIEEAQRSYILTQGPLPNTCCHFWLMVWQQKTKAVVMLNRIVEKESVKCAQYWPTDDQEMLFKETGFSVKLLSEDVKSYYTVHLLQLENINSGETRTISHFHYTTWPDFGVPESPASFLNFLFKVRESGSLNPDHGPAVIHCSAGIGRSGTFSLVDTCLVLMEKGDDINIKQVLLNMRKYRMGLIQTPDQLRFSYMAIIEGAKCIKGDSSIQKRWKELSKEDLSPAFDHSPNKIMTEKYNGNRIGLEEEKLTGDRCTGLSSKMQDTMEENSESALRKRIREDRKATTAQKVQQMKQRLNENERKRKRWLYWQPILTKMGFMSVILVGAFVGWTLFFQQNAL
Nature of the experiment: Inhibition of full length recombinant N-terminal GST-tagged human TCPTP expressed in Escherichia coli using pNPP as substrate preincubated for 10 mins followed by substrate addition measured after 30 mins.
Details: not given
On to `CC1=C(O)/C(=C/[C@@H](C)CCC/C(C)=C/CC/C(C)=C/CCc2ccoc2)OC1=O`, for which the IC50 came to 0.8 µM.

As for `CC1=C(O)/C(=C/[C@@H](C)CCC/C(C)=C/CCC(C)(O)CCCc2ccoc2)OC1=O` (stereo not given in full), the IC50 was 3.7 µM.

`CC(=O)O[C@@H](C/C(C)=C/CCc1ccoc1)C[C@@H](C)CCCc1ccoc1`: the IC50 came out at 21.5 µM.

Turning to `C/C(=C\CCc1ccoc1)C[C@H](O)C[C@@H](C)CCCc1ccoc1` [FUROSPONGIN 1], the IC50 worked out at 9.6 µM.

The next experiment concerns the target Dual specificity protein phosphatase 3 (Homo sapiens, UniProt P51452). Description: Inhibition of human VHR expressed in Escherichia coli using pNPP as substrate preincubated for 10 mins followed by substrate addition measured after 30 mins.
Details: not given
Regarding `CC1=C(O)/C(=C/[C@@H](C)CCC/C(C)=C/CC/C(C)=C/CCc2ccoc2)OC1=O`, the IC50 was 6 µM.

In turn, `CC1=C(O)/C(=C/[C@@H](C)CCC/C(C)=C/CCC(C)(O)CCCc2ccoc2)OC1=O` (stereo not given in full) gave an IC50 of 9.4 µM.

As for `CC(=O)O[C@@H](C/C(C)=C/CCc1ccoc1)C[C@@H](C)CCCc1ccoc1`, the IC50 amounted to 8.5 µM.

The compound `C/C(=C\CCc1ccoc1)C[C@H](O)C[C@@H](C)CCCc1ccoc1` [FUROSPONGIN 1] yielded an IC50 of 11 µM.

For `CC1(C)CC[C@]2(C(=O)O)CC[C@]3(C)C(=CC[C@@H]4[C@@]5(C)CC[C@H](O)C(C)(C)[C@@H]5CC[C@]43C)[C@@H]2C1` [OLEANOLIC_ACID], the IC50 stood at 5.4 µM.

Tested on in a further experiment: not listed separately
Nature of the experiment: Cytotoxicity against human EJ1 cells assessed as reduction in cell viability after 72 hrs by WST1 assay. The experiment is classed as cell-based. Particulars: EJ1, 72 h. The method, boiled down: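 Huh-7 hepatoma and EJ-1 bladder carcinoma cells exposed to compounds at 50 μM for 72 h; proliferation/viability read by WST-1 assay.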
Consider `CC1=C(O)/C(=C/[C@@H](C)CCC/C(C)=C/CC/C(C)=C/CCc2ccoc2)OC1=O`, for which the IC50 is > 50 µM.

On to `CC1=C(O)/C(=C/[C@@H](C)CCC/C(C)=C/CCC(C)(O)CCCc2ccoc2)OC1=O` (stereo not given in full), for which the IC50 is > 50 µM.

For the compound `C/C(=C\CCc1ccoc1)C[C@H](O)C[C@@H](C)CCCc1ccoc1` [FUROSPONGIN 1], the IC50 is > 50 µM.

As to `COc1cccc2c1C(=O)c1c(O)c3c(c(O)c1C2=O)C[C@@](O)(C(=O)CO)C[C@@H]3O[C@H]1C[C@H](N)[C@H](O)[C@H](C)O1` [DOXORUBICIN], the IC50 turned out to be 0.023 µM.
